Cl transport mod: KCC2 (human) Cl- transport modulation; KCC2 cells, thallium flux FluoZin-2 fluorescence; hit rate 2.2% among 190,000; B-score of Tl+ flux slope (higher = more flux/activation; lower = inhibition) at 10 µM; Q9H2X9;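 active = thallium flux slope and its plate-corrected score both differing from the plate sample mean at a set confidence after two filtering rounds, in either direction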;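 note: slope of fluorescence scaled to starting intensity during 10 to 20 s after thallium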
KCNK9 inh: blocks the human KCNK9 two-pore domain potassium channel; Q9NPC2; HEK293 KCNK9, FluxOR thallium flux fluorescence; stronger effect = lower value; B-score at 10 µM; hit rate 1.2% among 310,000;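 active = ratio B-score over 3 SD below the library mean, with starting fluorescence within 5 SD of its mean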;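 note: negative B-score means less thallium flux so channel inhibition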
KCNK3 inh: human KCNK3 channel inhibition, primary screen; B-score at 10 µM; CHO-KCNK3 thallium flux, FluxOR fluorescence; stronger effect = lower value; hit rate 0.84% among 340,000;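 active = B-score under library mean minus 4 SD, starting fluorescence ratio at most library mean plus 5 SD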;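 note: more negative B-score means stronger inhibition of thallium flux through KCNK3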
Target sequence (O14649 whole entry, looked up): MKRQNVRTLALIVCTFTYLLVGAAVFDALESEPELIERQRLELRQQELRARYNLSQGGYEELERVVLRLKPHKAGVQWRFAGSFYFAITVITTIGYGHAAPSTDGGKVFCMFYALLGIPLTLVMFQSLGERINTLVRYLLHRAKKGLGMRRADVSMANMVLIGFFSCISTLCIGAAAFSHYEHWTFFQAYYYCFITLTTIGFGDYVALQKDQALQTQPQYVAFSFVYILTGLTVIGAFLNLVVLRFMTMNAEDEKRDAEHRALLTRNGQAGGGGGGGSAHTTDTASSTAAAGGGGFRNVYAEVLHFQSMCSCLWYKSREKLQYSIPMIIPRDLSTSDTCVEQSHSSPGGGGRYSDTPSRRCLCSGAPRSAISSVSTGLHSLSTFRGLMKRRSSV
KCNQ1 inh: blocks the human KCNQ1 potassium channel; P51787; CHO-K1 KCNQ1, FluxOR thallium flux fluorescence; stronger effect = higher value; B-score at 10 µM; hit rate 1.3% among 310,000;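 active = compounds whose thallium flux B-score, printed positive for inhibition, exceeds three library SD while starting fluorescence stays within three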;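 note: channel opened by potassium depolarization with thallium stimulus after 20 min compound exposure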
hERG rescue: shields human hERG channel from block by proarrhythmic agents; activation (rescue from dofetilide block), less the hit threshold, % at 10 µM; AID 1511; Q12809; CHO-hERG, FluxOR thallium flux, dofetilide IC70 present; hit rate 0.51% among 310,000;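 active = activation above the mean of controls blocked by dofetilide plus 5 SD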;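 note: thallium influx through hERG after potassium depolarization seen as dye fluorescence rise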
KCNQ1 act: potentiators or activators of human KCNQ1 potassium channel | hit rate 0.35% among 310,000 | P51787 | AID 2648 | B-score at 10 µM | CHO-K1 KCNQ1, thallium flux FluxOR fluorescence; stronger effect = higher value;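 active = fluorescence ratio B-score, a plate-corrected score, at least three library SD, with initial intensity B-score within 5 SD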
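Assay system: CHO-K1 cells stably expressing KCNQ1; Medium: assay buffer with matched DMSO; Also added: K+/Tl+ depolarizing stimulus; Dosing: single dose; Timing: dye 90 min, compound 20 min, room temperature; Measured by: kinetic FluxOR thallium fluorescence, 10-s 1-Hz baseline, 110-s post-stimulus read; Read-out: peak-minus-minimum fluorescence over initial fluorescence, negative-control normalized, B-scored.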
KCNK9 block conf: human KCNK9 inhibitor confirmation; shares compounds with KCNK9 inh; HEK293 KCNK9 cells, FluxOR thallium flux fluorescence; inhibition, % at 10 µM; hit rate 43% among 4,900;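 active = thallium signal inhibited by more than 5 SD of the compound-free buffer control wells, on both duplicate plates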
Kir21 sel: mouse Kir2.1 off-target activity of KCNK9 modulators. shares compounds with KCNK9 inh. Kir2.1 cells, FluxOR thallium flux fluorescence. inhibition, % at 10 µM. hit rate 4% among 4,900. AID 492993;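 active = thallium signal drop more than 5 SD beyond the mean of the no-compound control wells, seen in both duplicate plates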;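 note: signal is fluorescence rise after thallium addition divided by baseline fluorescence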
KCNK9 uninduced: non-induced cell nonspecific activity of KCNK9 modulators; shares compounds with KCNK9 inh; non-induced KCNK9-HEK293, FluxOR thallium flux; inhibition, % at 10 µM; hit rate 40% among 4,900;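 active = thallium signal drop beyond 5 SD of the untreated control mean, on both duplicate plates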
Large screens that a line does not name were inactive (follow-up assays come after a bar, where shown). This is a sample that favours compounds with a hit; in the whole collection about 4.1% have one here.

Cc1ccc(NC(=O)C2CC2C)cc1S(=O)(=O)N1CCOCC1 (stereo not drawn)	none (no result: Cl transport mod)
CSc1ccc(S(=O)(=O)NCC(=O)OCC(=O)N(C)CC(=O)Nc2ccc(F)cc2)cc1[N+](=O)[O-]	none (no result: Cl transport mod, KCNK9 inh, KCNQ1 inh, hERG rescue, KCNQ1 act)
CC(C)(C)NC(=O)C1(N2C(=O)c3ccccc3C2=O)CCCC1	none (no result: Cl transport mod, KCNK9 inh, KCNQ1 inh, hERG rescue, KCNQ1 act)
CC(/C=N\N1CCN(Cc2ccc(C)cc2)CC1)=C\c1ccccc1	none | KCNK9 block conf inactive | Kir21 sel inactive | KCNK9 uninduced inactive
OCCC#Cc1ccc(CN2CCN(CCc3ccccc3)C(CCO)C2)cc1 (stereo not drawn)	none (no result: Cl transport mod)
CCOC(=O)c1cc(-c2ccccc2)sc1NC(=O)C(C)Sc1nnnn1C (stereo not drawn)	KCNK9 inh -17 | KCNK9 block conf 61% | Kir21 sel inactive | KCNK9 uninduced 36%
Cc1cccc(NC(=O)NNC(=O)c2ccccn2)c1	none (no result: Cl transport mod, KCNK9 inh, KCNQ1 inh, hERG rescue, KCNQ1 act)
O=c1oc2ccccc2cc1-c1csc(Nc2nc3ccc(F)cc3s2)n1	none (no result: KCNK3 inh)
COc1ccc(CCNc2oc(Cc3cccc4ccccc34)nc2C#N)cc1OC	KCNK9 inh -8.23 | KCNK9 block conf 40.5% | Kir21 sel 37.0% | KCNK9 uninduced 27.0%
Cc1ccc(SCCN2CCC(NC(=O)OCc3ccccc3)CCC2=O)cc1 (stereo not drawn)	none (no result: Cl transport mod) | KCNK9 block conf inactive | Kir21 sel inactive | KCNK9 uninduced inactive
CCn1cnc2c1c(=O)n(Cc1cccc([N+](=O)[O-])c1)c(=O)n2Cc1ccccc1	none (no result: Cl transport mod) | KCNK9 block conf inactive | Kir21 sel inactive | KCNK9 uninduced inactive
O=C(COC(=O)CNC(=O)c1ccc(Cl)c([N+](=O)[O-])c1)NCC1CCCO1 (stereo not drawn)	none (no result: Cl transport mod, KCNK9 inh, KCNQ1 inh, hERG rescue, KCNQ1 act)
CN(c1ccc(OCc2ccc([N+](=O)[O-])cc2)cc1)S(=O)(=O)c1ccccc1	KCNK9 inh -8.5 (no result: Cl transport mod) | KCNK9 block conf inactive | Kir21 sel inactive | KCNK9 uninduced 29%
Cc1ccc(CO/N=C\Cc2snc(Sc3ncc(C(F)(F)F)cc3Cl)c2C#N)cc1	none | KCNK9 block conf inactive | Kir21 sel inactive | KCNK9 uninduced inactive
N/C(=N\c1nc(CSc2ccc(Cl)cc2)cc(=O)[nH]1)Nc1cccc2ccccc12	none | KCNK9 block conf inactive | Kir21 sel inactive | KCNK9 uninduced inactive
O=C1CCSc2c1ccc1ccccc21	none (no result: Cl transport mod, KCNK9 inh, KCNQ1 inh, hERG rescue, KCNQ1 act)
C#Cc1ccc([C@H]2C=C(C(=O)NCc3ccccc3)O[C@@H](OCc3ccc(CO)cc3)C2)cc1	none (no result: Cl transport mod) | KCNK9 block conf inactive | Kir21 sel inactive | KCNK9 uninduced inactive
C#CCOCCOCCOCCNc1nc(N2CCN(C(=O)[C@H](CCC(=O)O)n3cc([C@@H](N)CC(N)=O)nn3)CC2)nc(N2CCN(C(=O)[C@H](CCC(=O)O)n3cc([C@@H](N)CC(N)=O)nn3)CC2)n1	none (no result: Cl transport mod, KCNK9 inh, KCNQ1 inh, hERG rescue, KCNQ1 act)
COc1ccc(C2Nc3cc(OC)ccc3-n3cccc32)cc1 (stereo not drawn)	none | KCNK9 block conf inactive | Kir21 sel inactive | KCNK9 uninduced inactive
CC(=O)Nc1ccccc1NC(=O)C/C(C)=N/NC(=O)C(=O)N1CCCCC1	none (no result: Cl transport mod)
CCCCCn1c(SCC(=O)c2ccccc2)nc2cc(C(=O)NCC3CCCO3)ccc2c1=O (stereo not drawn)	none (no result: Cl transport mod, KCNK9 inh, KCNQ1 inh, hERG rescue, KCNQ1 act)
CCOC(=O)c1c(-c2ccccc2)csc1NC(=O)c1cc(S(=O)(=O)N2CCOCC2)ccc1C	none | KCNK9 block conf inactive | Kir21 sel inactive | KCNK9 uninduced inactive
Cc1noc(NS(=O)(=O)c2ccc(NC(=O)C(F)(F)C(F)(F)C(F)(F)F)cc2)c1C	none (no result: Cl transport mod)
COc1cccc(C(=O)/C=C/c2ccc(N3CCCCC3)c([N+](=O)[O-])c2)c1	KCNK9 inh -8.26 | KCNK9 block conf 35.5% | Kir21 sel inactive | KCNK9 uninduced 35.0%
O=C(Nc1ccc2nc(-c3cccs3)[nH]c2c1)c1cccs1	KCNK9 inh -10 (no result: Cl transport mod) | KCNK9 block conf 56% | Kir21 sel inactive | KCNK9 uninduced inactive
CNC[C@H](CC1CCCCC1)NC[C@H](Cc1ccccc1)NCCC12CC3CC(CC(C3)C1)C2	KCNK9 inh -10.2 (no result: Cl transport mod) | KCNK9 block conf 61.5% | Kir21 sel 79.5% | KCNK9 uninduced 26.0%
CCN(CC(=O)Nc1ccc(NC(C)=O)cc1)C(=O)/C=C/c1ccc([N+](=O)[O-])cc1	none (no result: Cl transport mod)
Cc1ccc(Cl)cc1NS(=O)(=O)Cc1ccccc1	none (no result: Cl transport mod) | KCNK9 block conf inactive | Kir21 sel inactive | KCNK9 uninduced inactive

Bioassay records as filed in PubChem.
